High-throughput results as filed in PubChem BioAssay.
CHRM4 agonist: agonists of human muscarinic M4 receptor (CHRM4); 360,000 tested, 0.14% active; CHO-K1 hM4/Gqi5, Fluo-8 calcium fluorescence; vehicle 0%, full acetylcholine response 100%; AID 624127; activation, % at 3 µM; P08173;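 active = activation above the run mean over all test wells plus 3 SD, cut at about 32% in these data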;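 also: peak over basal fluorescence ratio per well then scaled between controls; 0% = DMSO wells and 100% = acetylcholine at EC100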
CHRM4 antagonist: blocks acetylcholine activation of human M4 receptor. P08173. CHO-hM4 cells, ACh EC80, Fluo-8 calcium fluorescence. inhibition, % at 3 µM. 360,000 tested, 0.73% active;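 active = inhibition above its plate's cutoff, the mean inhibition of sample wells plus 3 SD, cut at about 27% in these data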;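 also: 0% = acetylcholine EC80 with DMSO and 100% = DMSO without agonist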
CHRM4 PAM: potentiates acetylcholine response at human M4 receptor. P08173. CHO-K1 hM4/Gqi5, Fluo-8 calcium fluorescence, ACh EC20; 0% = ACh EC20, 100% = maximal ACh. activation, % at 3 µM. 360,000 tested, 0.4% active. AID 624126;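 active = activation above its plate's cutoff, the mean activation of sample wells plus 3 SD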
M5 PAM: CHRM5 positive allosteric modulation. CHO-K1 hM5, Fluo-8 calcium, ACh EC20 PAM; 0% = ACh EC20, 100% = ACh EC100. activation, % at 3 µM. 360,000 tested, 0.3% active;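 active = activation above the run cutoff, the mean activation of all test compounds plus 3 SD, cut at about 18% in these data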
Target sequence (P08912 whole entry, looked up): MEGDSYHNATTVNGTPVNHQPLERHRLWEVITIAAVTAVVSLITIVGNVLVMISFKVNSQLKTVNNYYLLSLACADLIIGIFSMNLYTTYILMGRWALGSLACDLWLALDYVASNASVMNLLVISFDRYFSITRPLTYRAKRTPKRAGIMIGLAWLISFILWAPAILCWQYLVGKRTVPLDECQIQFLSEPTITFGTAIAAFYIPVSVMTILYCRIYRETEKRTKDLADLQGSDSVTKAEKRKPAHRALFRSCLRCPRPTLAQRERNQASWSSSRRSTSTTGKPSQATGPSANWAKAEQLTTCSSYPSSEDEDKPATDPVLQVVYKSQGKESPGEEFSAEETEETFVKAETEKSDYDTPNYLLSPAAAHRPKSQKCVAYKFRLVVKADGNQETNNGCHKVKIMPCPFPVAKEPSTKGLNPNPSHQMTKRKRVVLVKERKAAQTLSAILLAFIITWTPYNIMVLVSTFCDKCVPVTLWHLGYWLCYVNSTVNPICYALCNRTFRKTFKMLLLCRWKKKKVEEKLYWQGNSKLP
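System: CHO-K1 cell line with stable human muscarinic M5 receptor expression | Also added: EC20 acetylcholine as agonist stimulus | Compound: One concentration, 3 µM final (nominal) | Timing: Fluo-8 loading 80 min at 37 °C plus 30 min room temperature | Measured by: Fluo-8 calcium dye fluorescence, kinetic read | Read-out basis: % activation, ACh-normalized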
M5 ag: CHRM5 agonism in calcium assay | P08912 | CHO-K1 hM5 cells, Fluo-8 calcium fluorescence; 0% DMSO wells, 100% maximal acetylcholine response | activation, % at 3 µM | 360,000 tested, 0.19% active | AID 624037;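 active = activation above the run's mean over test compounds plus 3 SD, cut at about 23% in these data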;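 also: signal is peak over basal fluorescence ratio across the kinetic read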
M5 antag: blocks acetylcholine activation of human M5 receptor. inhibition, % at 3 µM. CHO-hM5 cells, Fluo-8 calcium fluorescence, ACh EC80. 360,000 tested, 0.59% active;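 active = inhibition above a per-plate cutoff, the mean of that plate's test compounds plus 3 SD, cut at about 27% in these data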;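 also: 0% = acetylcholine EC80 with DMSO and 100% = DMSO without agonist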
Active calls of the source: *; ! = repeats disagree. Compounds with a hit are over-represented: about 1.8% of the library has one in this group of screens.

Cn1c(=O)oc2cc(S(=O)(=O)CCC(=O)N3CCN(c4ccccc4F)CC3)ccc21 was read as CHRM4 agonist 3, CHRM4 antagonist -16, CHRM4 PAM 8, M5 PAM 37*, M5 ag 11 and M5 antag 11.
`CCN1CCN(C(=O)c2cc3c(OC)c(OC)c(OC)cc3[nH]2)CC1` gave CHRM4 agonist 0, CHRM4 antagonist 61*, CHRM4 PAM -19, M5 PAM -6, M5 ag -3 and M5 antag 24.
Screening Cc1ccccc1N1Cc2ccccc2C1=O returned CHRM4 agonist 1, CHRM4 antagonist -13, CHRM4 PAM 2, M5 PAM 4, M5 ag 0 and M5 antag -4.
Screening CCOC(=O)Cn1c(=O)oc2cc(S(=O)(=O)NCCc3ccc(C)cc3)ccc21 returned CHRM4 agonist 7, CHRM4 antagonist -4, CHRM4 PAM -6, M5 PAM -6, M5 ag 3 and M5 antag 5.
Screening Cc1ccc(NC(=O)C[n+]2ccn(C3=C([O-])c4ccccc4C3=O)c2)cc1 returned CHRM4 agonist 15, CHRM4 antagonist 8, CHRM4 PAM -7, M5 PAM -17, M5 ag -2 and M5 antag 29*.
COc1ccccc1C(=O)COC(=O)c1cccs1 was read as CHRM4 agonist 2, CHRM4 antagonist -4, CHRM4 PAM 4, M5 PAM 1, M5 ag -1 and M5 antag 12.
`N#C/C(=N/Nc1ccc([N+](=O)[O-])cc1)C(=N)N1CCCCC1` gave CHRM4 agonist 0, CHRM4 antagonist 0, CHRM4 PAM -11, M5 PAM -2, M5 ag 2 and M5 antag 3.
For N#C/C(=C\c1ccc(O)cc1)c1nc2ccccc2o1 the results were CHRM4 agonist 9, CHRM4 antagonist 14, CHRM4 PAM -11, M5 PAM -9, M5 ag 10 and M5 antag 10.
Cc1c(O)c(S(=O)c2ccccc2)c(=O)n(-c2ccccc2)c1-c1ccccc1 (centres undefined) was read as CHRM4 agonist 0, CHRM4 antagonist 2, CHRM4 PAM -3, M5 PAM -3, M5 ag 1 and M5 antag 0.
Screening O=C(CO/N=C1\CCCc2nonc21)Nc1ccccc1Cl returned CHRM4 agonist 2, CHRM4 antagonist 27*, CHRM4 PAM 16, M5 PAM 0, M5 ag -1 and M5 antag 2.
For CCCCN(C1CCS(=O)(=O)C1)S(=O)(=O)c1ccc(OC)cc1 (centres undefined) the results were CHRM4 agonist 1, CHRM4 antagonist 3, CHRM4 PAM -3, M5 PAM -3, M5 ag 0 and M5 antag 1.
For O=[N+]([O-])c1ccc(C[n+]2ccccc2)cc1 the results were CHRM4 agonist 0, CHRM4 antagonist 3, CHRM4 PAM 25*, M5 PAM 16, M5 ag -3 and M5 antag -8.
For CCN(CC)CCOC(=O)C1c2ccccc2Oc2ccccc21 the results were CHRM4 agonist 1, CHRM4 antagonist 98*, CHRM4 PAM -33, M5 PAM -16, M5 ag -7 and M5 antag 100*.
Screening CCNC(=S)N/N=C/c1cc(C)ccc1C returned CHRM4 agonist -3, CHRM4 antagonist -6, CHRM4 PAM 6, M5 PAM -7, M5 ag -5 and M5 antag 1.
Screening O=C(c1ccccc1)c1ccc2ccccc2c1 returned CHRM4 agonist -2, CHRM4 antagonist -10, CHRM4 PAM 2, M5 PAM -8, M5 ag 0 and M5 antag 14.
Screening CC(=O)c1cc(C(=O)Nc2ccccc2C(=O)O)oc1C returned CHRM4 agonist 0, CHRM4 antagonist -2, CHRM4 PAM 32*, M5 PAM 0, M5 ag -3 and M5 antag -20.
Screening Cn1c(CNC(=O)c2ccco2)nnc1SCCOc1ccccc1 returned CHRM4 agonist 2, CHRM4 antagonist 11, CHRM4 PAM -6, M5 PAM 2, M5 ag 1 and M5 antag 11.
Fc1ccc(-c2cc3nc(-c4ccccc4)cc(N4CCN(CCN5CCOCC5)CC4)n3n2)cc1 was read as CHRM4 agonist 33*, CHRM4 antagonist 11, CHRM4 PAM -11, M5 PAM -10, M5 ag 6 and M5 antag 14.
Screening CCOC(=O)CN(C(=O)CSc1nnc(CNc2ccc(F)cc2)n1C)c1ccccc1 returned CHRM4 agonist 1, CHRM4 antagonist -1, CHRM4 PAM 18*, M5 PAM 11, M5 ag -5 and M5 antag -8.
Cc1onc(-c2ccccc2Cl)c1C(=O)N1CCOC12CCCCC2 was read as CHRM4 agonist 2, CHRM4 antagonist -17, CHRM4 PAM 19*, M5 PAM 14, M5 ag 2 and M5 antag 4.
`COc1ccc(NC(=O)Nc2ccc([N+](=O)[O-])cc2)cn1` gave CHRM4 agonist 22, CHRM4 antagonist 0, CHRM4 PAM -9, M5 PAM -13, M5 ag 8 and M5 antag 34*.
Screening CC(=O)c1ccc(NC(=O)CN2CCN(CC(=O)Nc3ccc(C(C)=O)cc3)CC2)cc1 returned CHRM4 agonist 1, CHRM4 antagonist -10, CHRM4 PAM -1, M5 PAM 27*, M5 ag 1 and M5 antag 21.
NNC(=O)c1csc(-c2ncc(C(F)(F)F)cc2Cl)n1 was read as CHRM4 agonist 1, CHRM4 antagonist 4, CHRM4 PAM -6, M5 PAM -10, M5 ag -1 and M5 antag 6.
`Cc1ccc(S(=O)(=O)N2CCC(C(=O)N3Cc4ccccc4C3)CC2)cc1` gave CHRM4 agonist 3, CHRM4 antagonist -10, CHRM4 PAM 22*, M5 PAM 19*, M5 ag -5 and M5 antag -10.
Screening COc1ccc(N(CC(=O)NCCc2ccccc2)C(=O)c2csnn2)cc1 returned CHRM4 agonist 2, CHRM4 antagonist 0, CHRM4 PAM -3, M5 PAM -11, M5 ag -3 and M5 antag 32*.
